Experimental data: ChEMBL document CHEMBL1124173, “Enantiomers of 7-(2,3-epoxypropoxy)actinomycin D as dual-action DNA-acting antitumor agents” (J Med Chem, 1988)

Experiments:
B16 = experiment: In vitro 50% Growth inhibition of sensitive B16 cells.; assay type: functional, Mus musculus; conditions: Mus musculus, B16; read-out: ID50 (the source's name)
Outline: (§1)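 Actively growing tumor cells in vitro (actinomycin-resistant P388/ADR leukemia; sensitive B16 melanoma); ID50 is concentration (nM) needed for 50% growth inhibition.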

L1210 [1] = experiment: 50% Inhibition of growth of L1210 cells in culture.; assay type: functional, Mus musculus; conditions: Mus musculus, L1210; read-out: ID50 (the source's name)
Outline: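 L1210 leukemia cells growing actively in culture; ID50 is drug concentration (nM) giving 50% inhibition of growth relative to untreated L1210 cells.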

L1210 [2] = experiment: Optimal dose per injection, administered ip on days 1, 5, and 9, ip inoculation with 10E5 L1210 cells per CDF1 mouse on day 0.; assay type: functional
Outline: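 CDF1 mice inoculated ip with 10^5 L1210 cells on day 0; drugs given ip on days 1, 5 and 9. Optimal dose in mg/kg per injection. %ILS is increase in median life span of treated dying mice over untreated tumor-bearing mice; survivors counted beyond 60 days, 9 per group.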

Mus musculus [3] = species: Mus musculus; experiment: Antitumor activity measured as % increase in life span, against C26 colon carcinoma.; assay type: functional
Outline: (§2)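 C26 primary colon carcinoma cells (trypan blue excluding, 2.5 × 10^5 cells/mouse) implanted in CDF1 mice on day 0. Drug given ip on days 1, 5 and 9 in 0.1 mL 5% v/v Me2SO-saline at optimal dose. Read-out is median survival time; %ILS is drug-treated over control, excluding survivors. Sixty-day survivors are counted.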

Mus musculus [4] = species: Mus musculus; experiment: percent increase in median life time (%ILS) measured in mice bearing leukemia L!210; assay type: functional
Outline: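 CDF1 mice inoculated ip with 10^5 L1210 cells on day 0. Drug given ip on days 1, 5 and 9 at the optimal dose in mg/kg per injection. %ILS is the increase in median life span of treated dying animals versus untreated tumor-bearing mice. Over-60-day survivors are counted; 9 mice per group.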

Mus musculus [5] = experiment: Antitumor activity measured as % increase in life span, for ip administration of compound and ip inoculation of B16 melanoma.; assay type: functional
Outline: (§3)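 B16 brei (tumor weight/Hank's balanced salt solution 1:5, 0.2 mL) implanted sc or ip into groups of nine BDF1 mice on day 0. Drug given iv on day 1 (sc tumor) or ip on days 1, 5 and 9 (ip tumor), in 0.1 mL 5% v/v Me2SO-saline. Read-out is median survival time and %ILS versus untreated controls, excluding sixty-day survivors.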

Mus musculus [6] = species: Mus musculus; experiment: Antitumor activity measured as optimal dose, against C26 colon carcinoma.; assay type: functional
Outline: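 Primary colon C26 carcinoma cells (trypan blue excluding, 2.5 × 10^5 cells/mouse) implanted in CDF1 mice on day 0. Drug given ip on days 1, 5 and 9 in 0.1 mL 5% v/v Me2SO-saline. Optimal dose in […]; %ILS and 60-day survivors scored.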

Mus musculus [7] = experiment: Antitumor activity measured as median survival time, for ip administration and ip inoculation of B16 melanoma.; assay type: functional; outline: as §3
Mus musculus [8] = species: Mus musculus; experiment: Antitumor activity measured as median survival time, against C26 colon carcinoma.; assay type: functional; outline: as §2
P388/ADR [9] = experiment: Antitumor activity measured as Median survival time in days against P388/ADR, in ip implanted CDF1 mice, qd 1-9; assay type: functional, Mus musculus
Outline: (§4)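 P388/ADR leukemia, a P388/S subline made resistant to intercalators, implanted ip in CDF1 mice. Drug given ip daily on days 1-9 at optimal dose. Read-out is median survival time of tumor-bearing mice and %ILS of treated dying animals versus controls. Survivors beyond 60 days are counted; 10 mice per group.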

P388/ADR [10] = experiment: Antitumor activity against P388/ADR, in ip implanted CDF1 mice, treated ip, qd 1-9 measured as optimal dose; assay type: functional, Mus musculus
Outline: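 P388/ADR leukemia implanted ip in CDF1 mice; drugs given ip once daily on days 1-9. Optimal dose recorded alongside median survival time and % increase in median life span of treated dying mice versus controls; survivors counted as >60-day survivors per group of 10.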

P388/ADR [11] = experiment: In vitro 50% Growth inhibition of actinomycin resistant P388/ADR cells; assay type: functional, Mus musculus; conditions: Mus musculus, P388/ADR; read-out: ID50 (the source's name); outline: as §1
P388/ADR [12] = experiment: Antitumor activity measured as %ILS against P388/ADR, in ip implanted CDF1 mice, qd 1-9; assay type: functional, Mus musculus; outline: as §4
Mus musculus [13] = species: Mus musculus; experiment: Antitumor activity measured as optimal dose, for B16 melanoma.
Mus musculus [14] = experiment: Antitumor activity measured as median survival time, for iv administration and sc inoculation of B16 melanoma.
Mus musculus [15] = experiment: Antitumor activity measured as % increase in life span, for iv administration of compound and sc inoculation of B16 melanoma.
Mus musculus [16] = experiment: Antitumor activity measured as median survival time, for iv administration and sc inoculation of B16 melanoma.; remark: listed apart in the source
Mus musculus [17] = experiment: Antitumor activity measured as % increase in life span, for iv administration of compound and sc inoculation of B16 melanoma.; remark: listed apart in the source
L1210 [18] = experiment: Inhibition of synthesis of [5-3H]-uridine into RNA in L1210 cells.; assay type: functional, cell-based, Mus musculus; conditions: l1210
Outline: (§5)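 Actively growing L1210 cells in vitro. Incorporation of [5-3H]uridine into RNA, or [methyl-14C]thymidine into DNA, compared with untreated cells. IC50 is micromolar drug concentration giving 50% reduction in incorporation rate.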

L1210 [19] = experiment: Inhibition of synthesis of [methyl-14C] thymidine into DNA, in L1210 cells.; assay type: functional, cell-based, Mus musculus; conditions: l1210; outline: as §5
Bos taurus = species: Bos taurus; experiment: Thermal denaturation of calf thymus DNA measured as ΔTm; conditions: cattle, in vitro
[20] = Molar ratio of DNA to total amount of compound that is bound both intercalatively and covalently to calf thymus DNA helix; assay type: functional
Outline: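 [3H]Drug and purified calf thymus DNA dialyzed at 37 °C in Tris HCl pH 7.4 (20 mM per footnote; 25 mM in methods). Equilibrated complex precipitated twice with ethanol to remove unbound drug. Molar DNA/drug ratio based on total bound drug, intercalative plus covalent.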

[21] = ratio of DNA to compound bound entirely by covalent bonding to DNA base.; assay type: functional
Outline: (§6)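 [3H]Drug and purified calf thymus DNA dialyzed at 37 °C in Tris HCl buffer; complex twice ethanol-precipitated to remove unbound drug. Molar DNA/drug ratio calculated from drug bound only covalently to DNA bases.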

[22] = Ratio of DNA to compound bound entirely by covalent bonding to DNA base.; assay type: functional; outline: as §6

In the case of `Cc1c2oc3c(C)c(OCC4CO4)cc(C(=O)N[C@@H]4C(=O)N[C@H](C(C)C)C(=O)N5CCC[C@H]5C(=O)N(C)CC(=O)N(C)[C@@H](C(C)C)C(=O)O[C@@H]4C)c3nc-2c(C(=O)N[C@@H]2C(=O)N[C@H](C(C)C)C(=O)N3CCC[C@H]3C(=O)N(C)CC(=O)N(C)[C@@H](C(C)C)C(=O)O[C@@H]2C)c(N)c1=O` (stereo in doubt; 3b), the IC50 (B16) is reported as 2.5 nM, the IC50 (L1210 [1]) is reported as 28.7 nM and the Dose (L1210 [2]) is reported as 0.05 mg/kg. For the same compound, the ILS (Mus musculus [3]) was 64%, the ILS (Mus musculus [4]) was 186% and the ILS (Mus musculus [5]) was 105%. It also gave a Dose (Mus musculus [6]) of 0.6 mg/kg, an MST (Mus musculus [7]) of 39 days and an MST (Mus musculus [8]) of 36 days. The MST (P388/ADR [9]) was 40 days, the Dose (P388/ADR [10]) was 0.65 mg/kg and the IC50 (P388/ADR [11]) was 80 nM. The ILS (P388/ADR [12]) was 344%, the Dose (Mus musculus [13]) was 1 mg/kg and the MST (Mus musculus [14]) was 54 days. The ILS (Mus musculus [15]) was 64%.
In the case of `COc1cccc2c1C(=O)c1c(O)c3c(c(O)c1C2=O)C[C@@](O)(C(=O)CO)C[C@@H]3O[C@H]1C[C@H](N)[C@H](O)[C@H](C)O1` [DOXORUBICIN], the ILS (Mus musculus [3]) is reported as 118%, the ILS (Mus musculus [5]) is reported as 224% and the Dose (Mus musculus [6]) is reported as 2.5 mg/kg. For the same compound, the MST (Mus musculus [7]) was 60 days, the MST (Mus musculus [8]) was 48 days and the MST (Mus musculus [16]) was 59 days. It also gave an ILS (Mus musculus [17]) of 79%.
Compound `Cc1c2oc3c(C)c(OCC4CO4)cc(C(=O)N[C@@H]4C(=O)N[C@H](C(C)C)C(=O)N5CCC[C@H]5C(=O)N(C)CC(=O)N(C)[C@@H](C(C)C)C(=O)O[C@@H]4C)c3nc-2c(C(=O)N[C@@H]2C(=O)N[C@H](C(C)C)C(=O)N3CCC[C@H]3C(=O)N(C)CC(=O)N(C)[C@@H](C(C)C)C(=O)O[C@@H]2C)c(N)c1=O` (stereo in doubt) has an IC50 (L1210 [18]) of 50 nM, an IC50 (L1210 [19]) of 60 nM and a ΔTm (Bos taurus) of 5.
In the case of `Cc1c2oc3c(C)c(OC[C@H]4CO4)cc(C(=O)N[C@@H]4C(=O)N[C@@H](C(C)C)C(=O)N5CCC[C@H]5C(=O)N(C)CC(=O)N(C)[C@@H](C(C)C)C(=O)O[C@H]4C)c3nc-2c(C(=O)N[C@@H]2C(=O)N[C@@H](C(C)C)C(=O)N3CCC[C@H]3C(=O)N(C)CC(=O)N(C)[C@@H](C(C)C)C(=O)O[C@H]2C)c(N)c1=O`, the Ratio [20] is reported as 30 and the Ratio [21] is reported as 500.
`Cc1c2oc3c(C)c(OCC4CO4)cc(C(=O)N[C@@H]4C(=O)N[C@@H](C(C)C)C(=O)N5CCC[C@H]5C(=O)N(C)CC(=O)N(C)[C@@H](C(C)C)C(=O)O[C@H]4C)c3nc-2c(C(=O)N[C@@H]2C(=O)N[C@@H](C(C)C)C(=O)N3CCC[C@H]3C(=O)N(C)CC(=O)N(C)[C@@H](C(C)C)C(=O)O[C@H]2C)c(N)c1=O` (stereo in doubt; 3b) gave a Ratio [20] of 32 and a Ratio [22] of 480.
